In ChEMBL document CHEMBL6177917, “Synthesis and evaluation of tetrahydropyrrolo[1,2-a]quinolin-1(2H)-ones as new tubulin polymerization inhibitors” (RSC Med Chem, 2025):
Calls of active or inactive are those of the source. The calls are words filed in the database; no cut-off is given here.

Legend:
A549 [1] = experiment: Induction of mitotic arrest in human A549 cells assessed as increase in mitotic index at > 200 uM measured for 12 hrs by phase contrast microscopic analysis; format: functional, cell-based
A549 [2] = experiment: Induction of mitotic arrest in human A549 cells assessed as increase in mitotic index at > 50 uM measured for 12 hrs by phase contrast microscopic analysis; format: functional, cell-based
Tubulin (Homo sapiens) [3] = target: T1, Tubulin (Homo sapiens) (UniProt P68371+Q9H4B7+P0DPH7+P68366+Q13509+Q71U36+P04350+Q3ZCM7+P07437+P68363+Q9BQE3+Q6PEY2+Q13885+Q9BVA1+Q9BUF5); experiment: Destabilization of microtubule network (unknown origin) assessed as reduction in microtubule growth rate measured for 30 min by differential interference contrast microscopic analysis
A549 [4] = experiment: Induction of cell cycle arrest in human A549 cells assessed as accumulation of cells at G2/M phase at 66 uM incubated for 24 hrs by PI staining based flow cytometric analysis; format: functional
Summary of the method: (§1)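 A549 cells were grown 48 h, then given compound or DMSO for 24 h, with nocodazole as control. Cells were fixed in 70% ice-cold ethanol overnight and stained with 30 μg/mL propidium iodide. DNA content was read by flow cytometry, with linear gates for G0/G1, S and G2/M. Mean ± s.d. of 2–3 independent experiments; G2/M versus DMSO tested by Dunnett's test.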

HeLa [5] = experiment: Induction of mitotic arrest in human HeLa cells assessed as increase in mitotic index at > 50 uM measured for 12 hrs by phase contrast microscopic analysis; format: functional, cell-based
MCF7 [6] = experiment: Induction of mitotic arrest in human MCF7 cells assessed as increase in mitotic index at > 200 uM measured for 12 hrs by phase contrast microscopic analysis; format: functional, cell-based
Tubulin (Homo sapiens) [7] = target: T1, Tubulin (Homo sapiens); experiment: Destabilization of microtubule network (unknown origin) assessed as decrease in catastrophes frequency measured for 30 min by differential interference contrast microscopic analysis
HeLa [8] = experiment: Induction of mitotic arrest in human HeLa cells assessed as increase in mitotic index at > 200 uM measured for 12 hrs by phase contrast microscopic analysis; format: functional, cell-based
A549 [9] = experiment: Induction of cell cycle arrest in human A549 cells assessed as accumulation of cells at G2/M phase at > 22 uM incubated for 24 hrs by PI staining based flow cytometric analysis; format: functional; summary of the method: as §1
A549 [10] = experiment: Cytotoxicity against human A549 cells assessed as reduction in cell proliferation incubated for 72 hrs by MTT assay; format: toxicity, cell-based; settings: a549, 72 h
Summary of the method: (§2)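 Cells were seeded at 2500 per well in DMEM/F12 and left 24 h at 37 °C in 5% CO2 before treatment. Compounds came from DMSO stocks and were given at final 100–0.045 μM, eight dilutions, in triplicate, for 72 h. MTT (up to 0.5 mg/mL) was then added for 1.5 h and formazan dissolved in DMSO was read at 565 nm. Signal was normalized to untreated cells and IC50 calculated.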

MCF7 [11] = experiment: Induction of mitotic arrest in human MCF7 cells assessed as increase in mitotic index at > 50 uM measured for 12 hrs by phase contrast microscopic analysis; format: functional, cell-based
A549 [12] = experiment: Induction of cell cycle arrest in human A549 cells assessed as accumulation of cells at G2/M phase incubated for 24 hrs by PI staining based flow cytometry analysis; format: functional; settings: for IC50: A549, 24 h; summary of the method: as §1
Tubulin (Bos taurus) [13] = experiment: Destabilization of microtubule network of purified bovine brain tubulin in vitro assessed as decrease in microtubule growth rate at 25 uM measured for 30 min by differential interference contrast microscopic analysis relative to control; set-up: scale not given: the % may be the effect or the level left
A549 [14] = experiment: Induction of cell cycle arrest in human A549 cells assessed as accumulation of cells at S phase incubated for 24 hrs by PI staining based flow cytometry analysis; format: functional; settings: dose <= 64.0 µM; summary of the method: as §1
Tubulin (Bos taurus) [15] = experiment: Destabilization of microtubule network of purified bovine brain tubulin in vitro assessed as decrease in catastrophes frequency at 25 uM measured for 30 min by differential interference contrast microscopic analysis
Tubulin (Bos taurus) [16] = experiment: Displacement of CPZ from tubulin (bovine brain) assessed as decrease in fluorescence intensity incubated for 1 hr by fluorescence based analysis; settings: dose 100.0 µM
A549 [17] = experiment: Induction of cell cycle arrest in human A549 cells assessed as accumulation of cells at G0/G1 phase incubated for 24 hrs by PI staining based flow cytometry analysis; format: functional; settings: dose <= 64.0 µM; summary of the method: as §1
[18] = Cytotoxicity against HEK293T cells assessed as reduction in cell proliferation incubated for 72 hrs by MTT assay; format: toxicity, cell-based, HEK293; settings: human; summary of the method: as §2
A549 [19] = experiment: Induction of cell cycle arrest in human A549 cells assessed as accumulation of cells at G2/M phase at 116 uM incubated for 24 hrs by PI staining based flow cytometric analysis; format: functional; summary of the method: as §1
A549 [20] = experiment: Induction of cell cycle arrest in human A549 cells assessed as accumulation of cells at G2/M phase at 200 uM incubated for 24 hrs by PI staining based flow cytometric analysis; format: functional; summary of the method: as §1
Tubulin (Homo sapiens) [21] = target: T1, Tubulin (Homo sapiens); experiment: Destabilization of microtubule network (unknown origin) assessed as effect on microtubule growth rate measured for 30 min by differential interference contrast microscopic analysis
A549 [22] = experiment: Induction of cell cycle arrest in human A549 cells assessed as accumulation of cells at G2/M phase up to 200 uM incubated for 24 hrs by PI staining based flow cytometric analysis; format: functional; summary of the method: as §1

In the case of O=C1CC[C@@H]2C[C@H](c3ccccc3)c3ccccc3N12 (racemic), the Activity (A549 [1]) is reported as “Active”, the Activity (A549 [2]) is reported as “Active” and the Activity (Tubulin (Homo sapiens) [3]) is reported as “Active”. The Activity (A549 [4]) was “Active”, the Activity (HeLa [5]) was “Active” and the Activity (MCF7 [6]) was “Active”. The Activity (Tubulin (Homo sapiens) [7]) was “Active”, the Activity (HeLa [8]) was “Active” and the Activity (A549 [9]) was “Active”. For the same compound, the Activity (A549 [10]) was “Toxic”, the Activity (MCF7 [11]) was “Active” and the IC50 (A549 [12]) was 22 µM.

In the case of O=C1CC[C@@H]2C[C@H](c3cccc(O)c3)c3ccccc3N12 (racemic), the Activity (Tubulin (Bos taurus) [13]) is reported as greater than 50%, the Activity (A549 [14]) is reported as “Dose-dependent-effect” and the Activity (Tubulin (Bos taurus) [15]) is reported as “Active”. The Activity (Tubulin (Bos taurus) [16]) was “Active”, the Activity (A549 [17]) was “Dose-dependent-effect” and the IC50 (A549 [12]) was 5.9 µM. The Activity (A549 [12]; dose <= 64.0 µM) was “Dose-dependent-effect” and the IC50 at 72 h [18] was 4.1 µM.

For O=C1CCC(/C=C/c2ccccc2)N1c1ccccc1 (racemic), the Activity (A549 [1]) was “Active”, the Activity (Tubulin (Homo sapiens) [3]) was “Active” and the Activity (MCF7 [6]) was “Active”. For the same compound, the Activity (Tubulin (Homo sapiens) [7]) was “Active”, the Activity (HeLa [8]) was “Active” and the Activity (A549 [19]) was “Active”. For the same compound, the Activity (A549 [10]) was “Toxic”, the IC50 (A549 [12]) was 82 µM and the Activity (A549 [20]) was “Active”.

For CC(C)(C)c1ccc(N2C(=O)CCC2/C=C/c2ccccc2)cc1 (racemic), the Activity (Tubulin (Homo sapiens) [21]) was “No effect”.

In the case of COc1cc(N2C(=O)CCC2c2ccc(Br)cc2)cc(OC)c1OC (racemic), the Activity (Tubulin (Homo sapiens) [21]) is reported as “No effect” and the Activity (Tubulin (Homo sapiens) [7]) is reported as “inactive”.

For COc1ccc(C2CCC(=O)N2c2cc(OC)c(OC)c(OC)c2)cc1OC (racemic), the Activity (Tubulin (Homo sapiens) [21]) was “No effect” and the Activity (Tubulin (Homo sapiens) [7]) was “inactive”.

In the case of COc1ccc(C2CCC(=O)N2c2cccc3[nH]ccc23)cc1OC (racemic), the Activity (Tubulin (Homo sapiens) [21]) is reported as “No effect”.

For COc1ccc(N2C(=O)CCC2/C=C/c2ccc(C)cc2)cc1OC (racemic), the Activity (A549 [22]) was “inactive” and the Activity (Tubulin (Homo sapiens) [21]) was “Active”.

For COc1ccc(N2C(=O)CCC2c2ccc(OC)c(OC)c2)cc1 (racemic), the Activity (Tubulin (Homo sapiens) [21]) was “Active”.

With Cc1ccc(/C=C/C2CCC(=O)N2c2ccccc2)cc1 (racemic) the Activity (A549 [22]) was “inactive” and the Activity (Tubulin (Homo sapiens) [21]) was “Active”.

In the case of Cc1ccc([C@H]2C[C@H]3CCC(=O)N3c3ccccc32)cc1 (racemic), the Activity (A549 [4]) is reported as “inactive” and the Activity (Tubulin (Homo sapiens) [21]) is reported as “Active”.

In the case of Cc1ccccc1C1CCC(=O)N1c1ccc([N+](=O)[O-])cc1 (racemic), the Activity (Tubulin (Homo sapiens) [21]) is reported as “No effect”.

In the case of O=C1CCC(c2c3ccccc3cc3ccccc23)N1c1ccc(C(F)(F)F)cc1 (racemic), the Activity (Tubulin (Homo sapiens) [21]) is reported as “No effect”.
